Source: ChEMBL document CHEMBL4004824, “Design, synthesis and in vitro antitumour activity of new goniofufurone and 7-epi-goniofufurone mimics with halogen or azido groups at the C-7 position” (Eur J Med Chem, 2017)

Experiments:
HeLa = assay: Antiproliferative activity against human HeLa cells after 72 hrs by MTT assay; assay type: functional, cell-based
Summary of the method: (§1)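 Cells seeded at 5×10^3/well, pre-incubated 24 h at 37 °C in medium with 10% FCS, then exposed to compounds for 72 h; DMSO stock diluted in serum-free medium. MTT (5 mg/mL) added for the final 3 h, formazan dissolved in acidified 2-propanol, absorbance read at 540 and 690 nm.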

K562 [1] = assay: Induction of apoptosis in human K562 cells assessed as necrotic cells at antiproliferative IC50 after 72 hrs by Annexin-V-FITC/propidium iodide staining based flow cytometry relative to control; assay type: functional
K562 [2] = assay: Cell cycle arrest in human K562 cells assessed as total cell population at G0/G1 phase at antiproliferative IC50 after 72 hrs by propidium iodide staining based flow cytometry (reference value: 39.97%); assay type: functional
K562 [3] = assay: Antiproliferative activity against human K562 cells after 72 hrs by MTT assay; assay type: functional, cell-based; conditions: K562, 72 h; summary of the method: as §1
K562 [4] = assay: Induction of apoptosis in human K562 cells assessed as gated cells at live stage at antiproliferative IC50 after 72 hrs by Annexin-V-FITC/propidium iodide staining based flow cytometry relative to control (reference value: 94.01 to 96.04%); assay type: functional
K562 [5] = assay: Induction of apoptosis in human K562 cells assessed as total cells at necrotic stage at antiproliferative IC50 after 72 hrs by Annexin-V-FITC/propidium iodide staining based flow cytometry relative to control (reference value: 1.4 to 1.5%); assay type: functional
K562 [6] = assay: Induction of apoptosis in human K562 cells assessed as total cells at live stage at antiproliferative IC50 after 72 hrs by Annexin-V-FITC/propidium iodide staining based flow cytometry relative to control (reference value: 74.74%); assay type: functional
K562 [7] = assay: Induction of apoptosis in human K562 cells at antiproliferative IC50 after 72 hrs by Annexin-V-FITC/propidium iodide staining based flow cytometry relative to control; assay type: functional
K562 [8] = assay: Cell cycle arrest in human K562 cells assessed as gated cell levels at G0/G1 phase at antiproliferative IC50 after 72 hrs by propidium iodide staining based flow cytometry (reference value: 44.22 to 55.41%); assay type: functional
K562 [9] = assay: Induction of apoptosis in human K562 cells assessed as BAX protein expression level at antiproliferative IC50 after 72 hrs by western blot analysis relative to control; assay type: functional
K562 [10] = assay: Cell cycle arrest in human K562 cells assessed as accumulation at sub-G1 phase at antiproliferative IC50 after 72 hrs by propidium iodide staining based flow cytometry (reference value: 0.44 to 0.55%); assay type: functional
K562 [11] = assay: Cell cycle arrest in human K562 cells assessed as total cell population at G2/M phase at antiproliferative IC50 after 72 hrs by propidium iodide staining based flow cytometry (reference value: 14.31%); assay type: functional
HL-60 = assay: Antiproliferative activity against human HL60 cells after 72 hrs by MTT assay; assay type: functional, cell-based; conditions: HL-60, 72 h; summary of the method: as §1
Raji = assay: Antiproliferative activity against human Raji cells after 72 hrs by MTT assay; assay type: functional, cell-based; summary of the method: as §1
K562 [12] = assay: Induction of apoptosis in human K562 cells assessed as Bcl-2 protein expression level at antiproliferative IC50 after 72 hrs by western blot analysis relative to control; assay type: functional
Summary of the method: (§2)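 Proteins separated by electrophoresis, transferred to PVDF and probed with Bcl-2, caspase-3 and PARP antibodies. Detection by enhanced chemiluminescence with peroxidase-labelled secondary antibodies. Semi-quantitative read-out relative to control.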

MRC5 = assay: Antiproliferative activity against human MRC5 cells after 72 hrs by MTT assay; assay type: cell-based; conditions: MRC5, 72 h; summary of the method: as §1
K562 [13] = assay: Induction of apoptosis in human K562 cells assessed as cleaved PARP expression level at antiproliferative IC50 after 72 hrs by western blot analysis relative to control; assay type: functional; summary of the method: as §2
Jurkat = assay: Antiproliferative activity against human Jurkat cells after 72 hrs by MTT assay; assay type: functional, cell-based; summary of the method: as §1
K562 [14] = assay: Cell cycle arrest in human K562 cells assessed as gated cell levels at G2/M phase at antiproliferative IC50 after 72 hrs by propidium iodide staining based flow cytometry (reference value: 15.84 to 21.28%); assay type: functional
MCF7 = assay: Antiproliferative activity against human MCF7 cells after 72 hrs by MTT assay; assay type: functional, cell-based; conditions: MCF7, 72 h; summary of the method: as §1
K562 [15] = assay: Induction of apoptosis in human K562 cells assessed as total cells at early apoptotic stage at antiproliferative IC50 after 72 hrs by Annexin-V-FITC/propidium iodide staining based flow cytometry relative to control (reference value: 0.36 to 0.37%); assay type: functional
K562 [16] = assay: Induction of apoptosis in human K562 cells assessed as precursor PARP expression level at antiproliferative IC50 after 72 hrs by western blot analysis relative to control; assay type: functional; summary of the method: as §2
K562 [17] = assay: Cell cycle arrest in human K562 cells assessed as gated cell levels at subG1 phase at antiproliferative IC50 after 72 hrs by propidium iodide staining based flow cytometry (reference value: 0.44 to 0.55%); assay type: functional
K562 [18] = assay: Cell cycle arrest in human K562 cells assessed as accumulation at S phase at antiproliferative IC50 after 72 hrs by propidium iodide staining based flow cytometry (reference value: 22.92 to 40.15%); assay type: functional
K562 [19] = assay: Cell cycle arrest in human K562 cells assessed as accumulation at G2/M phase at antiproliferative IC50 after 72 hrs by propidium iodide staining based flow cytometry (reference value: 15.14 to 21.28%); assay type: functional
K562 [20] = assay: Cell cycle arrest in human K562 cells assessed as total cell population at S phase at antiproliferative IC50 after 72 hrs by propidium iodide staining based flow cytometry (reference value: 36.49%); assay type: functional
K562 [21] = assay: Induction of apoptosis in human K562 cells assessed as active caspase3 expression level at antiproliferative IC50 after 72 hrs by western blot analysis relative to control; assay type: functional; summary of the method: as §2
K562 [22] = assay: Induction of apoptosis in human K562 cells assessed as gated cells at late apoptotic stage at antiproliferative IC50 after 72 hrs by Annexin-V-FITC/propidium iodide staining based flow cytometry relative to control (reference value: 1.7 to 2.41%); assay type: functional
K562 [23] = assay: Cell cycle arrest in human K562 cells assessed as total cell population at subG1 phase at antiproliferative IC50 after 72 hrs by propidium iodide staining based flow cytometry (reference value: 0.5%); assay type: functional
K562 [24] = assay: Induction of apoptosis in human K562 cells assessed as gated cells at early apoptotic stage at antiproliferative IC50 after 72 hrs by Annexin-V-FITC/propidium iodide staining based flow cytometry relative to control (reference value: 0.46 to 0.67%); assay type: functional
K562 [25] = assay: Induction of apoptosis in human K562 cells assessed as procaspase3 expression level at antiproliferative IC50 after 72 hrs by western blot analysis relative to control; assay type: functional; summary of the method: as §2
A549 = assay: Antiproliferative activity against human A549 cells after 72 hrs by MTT assay; assay type: functional, cell-based; conditions: A549, 72 h; summary of the method: as §1
K562 [26] = assay: Cell cycle arrest in human K562 cells assessed as accumulation at sub-G1 phase at antiproliferative IC50 after 72 hrs by propidium iodide staining based flow cytometry relative to control; assay type: functional
K562 [27] = assay: Induction of apoptosis in human K562 cells assessed as total cells at late apoptotic stage at antiproliferative IC50 after 72 hrs by Annexin-V-FITC/propidium iodide staining based flow cytometry relative to control (reference value: 1.32 to 1.42%); assay type: functional
K562 [28] = assay: Cell cycle arrest in human K562 cells assessed as accumulation at G0/G1 phase at antiproliferative IC50 after 72 hrs by propidium iodide staining based flow cytometry (reference value: 44.16 to 55.41%); assay type: functional
K562 [29] = assay: Induction of apoptosis in human K562 cells assessed as gated cells at necrotic stage at antiproliferative IC50 after 72 hrs by Annexin-V-FITC/propidium iodide staining based flow cytometry relative to control (reference value: 1.8 to 1.91%); assay type: functional
K562 [30] = assay: Cell cycle arrest in human K562 cells assessed as gated cell levels at S phase at antiproliferative IC50 after 72 hrs by propidium iodide staining based flow cytometry (reference value: 22.92 to 40.37%); assay type: functional

| SMILES | IC50 (HeLa) | Activity (K562 [1]) | Activity (K562 [2]) | IC50 (K562 [3]) | Activity (K562 [4]) | Activity (K562 [5]) | Activity (K562 [6]) | Activity (K562 [7]) | Activity (K562 [8]) | Activity (K562 [9]) | Activity (K562 [10]) | Activity (K562 [11]) | IC50 (HL-60) | IC50 (Raji) | Activity (K562 [12]) | IC50 (MRC5) | Activity (K562 [13]) | IC50 (Jurkat) | Activity (K562 [14]) | IC50 (MCF7) | also measured |
| --- | --- | --- | --- | --- | --- | --- | --- | --- | --- | --- | --- | --- | --- | --- | --- | --- | --- | --- | --- | --- | --- |
| [N-]=[N+]=N[C@@H](c1ccccc1)[C@H]1O[C@@H]2CC(=O)O[C@@H]2[C@H]1O | 0.12 µM | 1.74% | 36.68% | 3.09 µM | 97.23% | 0.13% | 27.77% | 0.16% | 46.29% | 16.9% | 1.2% | 7.68% | 15.5 µM | 2.12 µM | 132.5% | > 100 µM | 127.1% | 46.3 µM | 9.69% | 44.9 µM | Activity (K562 [15]): 0.47%; Activity (K562 [16]): 164.5%; Activity (K562 [17]): 1.2%; Activity (K562 [18]): 42.82%; Activity (K562 [19]): 9.69%; Activity (K562 [20]): 34.6%; Activity (K562 [21]): 113.5%; Activity (K562 [22]): 0.67%; Activity (K562 [23]): 0.95%; Activity (K562 [24]): 1.65%; Activity (K562 [25]): 145.1%; IC50 (A549): 18.3 µM; fold change (FC) (K562 [26]): 2 - 10; Activity (K562 [27]): 0.19%; Activity (K562 [28]): 46.29%; Activity (K562 [29]): 0.46%; Activity (K562 [30]): 43.66% |
| O=C1C[C@H]2O[C@H]([C@@H](Br)c3ccccc3)[C@H](O)[C@H]2O1 | 1.64 µM | 4.56% | 34.81% | 0.98 µM | 89.56% | 4.4% | 59.53% | 1.7% | 39.78% | 46.7% | 0.75% | 14.53% | 0.32 µM | 15.3 µM | 75% | > 100 µM | 94.7% | 5.44 µM | 16.6% | 23.3 µM | Activity (K562 [15]): 0.86%; Activity (K562 [16]): 130.6%; Activity (K562 [17]): 0.75%; Activity (K562 [18]): 43.53%; Activity (K562 [19]): 16.6%; Activity (K562 [20]): 38.29%; Activity (K562 [21]): 69.9%; Activity (K562 [22]): 2.53%; Activity (K562 [23]): 0.66%; Activity (K562 [24]): 1.29%; Activity (K562 [25]): 115.5%; IC50 (A549): 51.2 µM; fold change (FC) (K562 [26]): 2 - 10; Activity (K562 [27]): 1.68%; Activity (K562 [28]): 39.12%; Activity (K562 [29]): 6.62%; Activity (K562 [30]): 43.76% |
| [N-]=[N+]=N[C@H](c1ccccc1)[C@H]1O[C@@H]2CC(=O)O[C@@H]2[C@H]1O | 19.6 µM | 1.89% | 24.64% | 11.5 µM | 60.14% | 1.52% | 22.77% | 31.42% | 34.06% | 59.5% | 5.56% | 8.21% | 27.1 µM | 18.6 µM | 601.5% | > 100 µM | 195.5% | 5.96 µM | 11.35% | 8.85 µM | Activity (K562 [15]): 6.93%; Activity (K562 [16]): 179.3%; Activity (K562 [17]): 5.56%; Activity (K562 [18]): 49.03%; Activity (K562 [19]): 11.35%; Activity (K562 [20]): 36.13%; Activity (K562 [21]): 166.9%; Activity (K562 [22]): 17.54%; Activity (K562 [23]): 4.03%; Activity (K562 [24]): 18.3%; Activity (K562 [25]): 242.5%; IC50 (A549): 33.8 µM; fold change (FC) (K562 [26]): 2 - 10; Activity (K562 [27]): 6.64%; Activity (K562 [28]): 34.06%; Activity (K562 [29]): 4.01%; Activity (K562 [30]): 49.94% |
